Experimental data as given in ChEMBL document CHEMBL3414431, “Synthesis, biological evaluation and molecular docking of some substituted pyrazolines and isoxazolines as potential antimicrobial agents” (2015).
Converted amounts (≈) assume the structure as drawn.

Assays:
Candida albicans [1] = test: Antimicrobial activity against Candida albicans ATCC 12031 after 48 hrs by two-fold serial dilution method; type: functional; conditions: ATCC 12031, 48 h
Outline: (§1)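 Two-fold serial broth dilution of compounds, 100 down to 3.125 (six levels). Each was inoculated with fungal suspension at 10^6 CFU/mL in suitable broth and incubated at 37 °C for 48 h. Growth was judged by turbidity to assign the minimum inhibitory concentration.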

Aspergillus versicolor [2] = test: Antimicrobial activity against Aspergillus versicolor ATCC 10072 after 48 hrs by two-fold serial dilution method; type: functional; conditions: ATCC 10072, 48 h; outline: as §1
Escherichia coli = test: Antimicrobial activity against Escherichia coli ATCC 25922 assessed as diameter of zone of inhibition at 2 mg/ml after 24 hrs by agar well diffusion method; type: functional; conditions: ATCC 25922, 24 h, read-out: DIZ
Outline: (§2)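 Agar well diffusion. Fungi were grown on Sabouraud dextrose agar and bacteria on nutrient agar (peptone, beef extract, NaCl, agar), with the inoculum spread over the medium. Wells were bored and filled with test drug at 2.0 mg/ml in DMSO. Plates sat 1 h at room temperature for diffusion, then 37 °C for 24 h. Inhibition zone diameter (mm, including well) is reported as mean ± SEM.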

Staphylococcus aureus [3] = test: Antimicrobial activity against Staphylococcus aureus ATCC 25923 assessed as diameter of zone of inhibition at 2 mg/ml after 24 hrs by agar well diffusion method; type: functional; conditions: ATCC 25923, 24 h, read-out: DIZ; outline: as §2
Aspergillus fumigatus [4] = test: Antimicrobial activity against Aspergillus fumigatus ATCC 1022 assessed as diameter of zone of inhibition at 2 mg/ml after 24 hrs by agar well diffusion method; type: functional; conditions: ATCC 1022, 24 h, read-out: DIZ; outline: as §2
Aspergillus flavus [5] = test: Antimicrobial activity against Aspergillus flavus ATCC 9643 after 48 hrs by two-fold serial dilution method; type: functional; conditions: ATCC 9643, 48 h; outline: as §1
Aspergillus flavus [6] = test: Antimicrobial activity against Aspergillus flavus ATCC 9643 assessed as diameter of zone of inhibition at 2 mg/ml after 24 hrs by agar well diffusion method; type: functional; conditions: ATCC 9643, 24 h, read-out: DIZ; outline: as §2
Aspergillus fumigatus [7] = test: Antimicrobial activity against Aspergillus fumigatus ATCC 1022 after 48 hrs by two-fold serial dilution method; type: functional; conditions: ATCC 1022, 48 h; outline: as §1
Candida albicans [8] = test: Antimicrobial activity against Candida albicans ATCC 12031 assessed as diameter of zone of inhibition at 2 mg/ml after 24 hrs by agar well diffusion method; type: functional; conditions: ATCC 12031, 24 h, read-out: DIZ; outline: as §2
Aspergillus versicolor [9] = test: Antimicrobial activity against Aspergillus versicolor ATCC 10072 assessed as diameter of zone of inhibition at 2 mg/ml after 24 hrs by agar well diffusion method; type: functional; conditions: ATCC 10072, 24 h, read-out: DIZ; outline: as §2
Staphylococcus aureus [10] = test: microbe, parasite or virus in culture; conditions: ATCC 25923, 24 h, read-out: DIZ
Candida albicans [11] = test: Antimicrobial activity against Candida albicans ATCC 12031 assessed as diameter of zone of inhibition at 20 microg/disc after 24 hrs by agar well diffusion method; type: functional; conditions: ATCC 12031, 24 h, read-out: DIZ
Outline: (§3)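 Fungal inoculum spread on Sabouraud dextrose agar. 6 mm wells bored and filled with test drug at 2.0 mg/ml in DMSO (stock-as-added). Plates held 1 h at room temperature for diffusion, then incubated at 37 °C for 24 h. Inhibition zone diameter measured in mm, including well diameter. Reported as mean ± SEM.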

Aspergillus fumigatus [12] = test: Antimicrobial activity against Aspergillus fumigatus ATCC 1022 assessed as diameter of zone of inhibition at 20 microg/disc after 24 hrs by agar well diffusion method; type: functional; conditions: ATCC 1022, 24 h, read-out: DIZ; outline: as §3
Aspergillus flavus [13] = test: Antimicrobial activity against Aspergillus flavus ATCC 9643 assessed as diameter of zone of inhibition at 20 microg/disc after 24 hrs by agar well diffusion method; type: functional; conditions: ATCC 9643, 24 h, read-out: DIZ; outline: as §3
Aspergillus versicolor [14] = test: Antimicrobial activity against Aspergillus versicolor ATCC 10072 assessed as diameter of zone of inhibition at 20 microg/disc after 24 hrs by agar well diffusion method; type: functional; conditions: ATCC 10072, 24 h, read-out: DIZ; outline: as §3

Compound | MIC (Candida albicans [1]) | MIC (Aspergillus versicolor [2]) | zone of inhibition at 2000 µg/mL (Escherichia coli) | zone of inhibition at 2000 µg/mL (Staphylococcus aureus [3]) | zone of inhibition at 2000 µg/mL (Aspergillus fumigatus [4]) | MIC (Aspergillus flavus [5]) | zone of inhibition at 2000 µg/mL (Aspergillus flavus [6]) | MIC (Aspergillus fumigatus [7]) | zone of inhibition at 2000 µg/mL (Candida albicans [8]) | zone of inhibition at 2000 µg/mL (Aspergillus versicolor [9]) | zone of inhibition at 25 µg/disc (Staphylococcus aureus [10]) | zone of inhibition at 20 µg/disc (Candida albicans [11]) | zone of inhibition at 20 µg/disc (Aspergillus fumigatus [12]) | zone of inhibition at 20 µg/disc (Aspergillus flavus [13]) | zone of inhibition at 20 µg/disc (Aspergillus versicolor [14])
COc1ccc(C2CC(c3c(O)cc(C)c(Cl)c3C)=NN2)cc1 (centres undefined) | 50 µg/mL (≈ 151 µM) | 25 µg/mL (≈ 75.6 µM) | 8 mm | 11 mm | 18 mm | 6.25 µg/mL (≈ 18.9 µM) | 12 mm | 25 µg/mL (≈ 75.6 µM) | 18 mm | 13 mm |  |  |  |  | 
Cc1cc(O)c(C2=NNC(c3cccc(O)c3)C2)c(C)c1Cl (centres undefined) | 12.5 µg/mL (≈ 39.5 µM) | 6.25 µg/mL (≈ 19.7 µM) | 9 mm | 11 mm | 20 mm | 3.12 µg/mL (≈ 9.86 µM) | 21 mm | 12.5 µg/mL (≈ 39.5 µM) | 23 mm | 21 mm |  |  |  |  | 
Cc1cc(O)c(C2=NNC(c3ccc(N(C)C)cc3)C2)c(C)c1Cl (centres undefined) | 12.5 µg/mL (≈ 36.4 µM) | 12.5 µg/mL (≈ 36.4 µM) | 8 mm | 12 mm | 18 mm | 6.25 µg/mL (≈ 18.2 µM) | 13 mm | 12.5 µg/mL (≈ 36.4 µM) | 18 mm | 13 mm |  |  |  |  | 
COc1ccc(C2CC(c3c(O)cc(C)c(Cl)c3C)=NN2)cc1OC (centres undefined) | 12.5 µg/mL (≈ 34.6 µM) | 12.5 µg/mL (≈ 34.6 µM) | 8 mm | 11 mm | 21 mm | 25 µg/mL (≈ 69.3 µM) | 17 mm | 12.5 µg/mL (≈ 34.6 µM) | 20 mm | 16 mm |  |  |  |  | 
COc1cc(C2CC(c3c(O)cc(C)c(Cl)c3C)=NN2)cc(OC)c1OC (centres undefined) | 12.5 µg/mL (≈ 32 µM) | 12.5 µg/mL (≈ 32 µM) | 9 mm | 10 mm | 21 mm | 12.5 µg/mL (≈ 32 µM) | 15 mm | 12.5 µg/mL (≈ 32 µM) | 20 mm | 16 mm |  |  |  |  | 
Cc1cc(O)c(C2=NOC(c3ccccc3)C2)c(C)c1Cl (centres undefined) | 25 µg/mL (≈ 82.8 µM) | 25 µg/mL (≈ 82.8 µM) | 8 mm | 11 mm | 21 mm | 6.25 µg/mL (≈ 20.7 µM) | 15 mm | 12.5 µg/mL (≈ 41.4 µM) | 22 mm | 17 mm |  |  |  |  | 
COc1ccc(C2CC(c3c(O)cc(C)c(Cl)c3C)=NO2)cc1 (centres undefined) | 12.5 µg/mL (≈ 37.7 µM) | 25 µg/mL (≈ 75.3 µM) | 8 mm | 11 mm | 16 mm | 6.25 µg/mL (≈ 18.8 µM) | 16 mm | 25 µg/mL (≈ 75.3 µM) | 22 mm | 15 mm |  |  |  |  | 
Cc1cc(O)c(C2=NOC(c3ccc(Cl)cc3)C2)c(C)c1Cl (centres undefined) | 12.5 µg/mL (≈ 37.2 µM) | 12.5 µg/mL (≈ 37.2 µM) | 7 mm | 12 mm | 20 mm | 12.5 µg/mL (≈ 37.2 µM) | 20 mm | 6.25 µg/mL (≈ 18.6 µM) | 22 mm | 21 mm |  |  |  |  | 
Cc1cc(O)c(C2=NOC(c3ccccc3Cl)C2)c(C)c1Cl (centres undefined) | 12.5 µg/mL (≈ 37.2 µM) | 12.5 µg/mL (≈ 37.2 µM) | 8 mm | 11 mm | 21 mm | 12.5 µg/mL (≈ 37.2 µM) | 20 mm | 6.25 µg/mL (≈ 18.6 µM) | 23 mm | 20 mm |  |  |  |  | 
COc1ccc(C2CC(c3c(O)cc(C)c(Cl)c3C)=NO2)cc1OC (centres undefined) | 12.5 µg/mL (≈ 34.5 µM) | 12.5 µg/mL (≈ 34.5 µM) | 9 mm | 10 mm | 15 mm | 12.5 µg/mL (≈ 34.5 µM) | 15 mm | 6.25 µg/mL (≈ 17.3 µM) | 21 mm | 14 mm |  |  |  |  | 
COc1cc(C)c(Cl)c(C)c1C(=O)C1=NNCC1c1ccccc1 (centres undefined) | 25 µg/mL (≈ 72.9 µM) | 12.5 µg/mL (≈ 36.5 µM) | 8 mm | 10 mm | 20 mm | 6.25 µg/mL (≈ 18.2 µM) | 21 mm | 6.25 µg/mL (≈ 18.2 µM) | 19 mm | 19 mm |  |  |  |  | 
COc1ccccc1C1CNN=C1C(=O)c1c(OC)cc(C)c(Cl)c1C (centres undefined) | 12.5 µg/mL (≈ 33.5 µM) | 12.5 µg/mL (≈ 33.5 µM) | 8 mm | 9 mm | 18 mm | 6.25 µg/mL (≈ 16.8 µM) | 19 mm | 12.5 µg/mL (≈ 33.5 µM) | 21 mm | 20 mm |  |  |  |  | 
COc1cc(C)c(Cl)c(C)c1C(=O)C1=NNCC1c1ccccc1[N+](=O)[O-] (centres undefined) | 25 µg/mL (≈ 64.5 µM) | 12.5 µg/mL (≈ 32.2 µM) | 9 mm | 10 mm | 20 mm | 12.5 µg/mL (≈ 32.2 µM) | 19 mm | 12.5 µg/mL (≈ 32.2 µM) | 20 mm | 19 mm |  |  |  |  | 
O=C(O)c1cn(C2CC2)c2cc(N3CCNCC3)c(F)cc2c1=O [CIPROFLOXACIN] |  |  |  |  |  |  |  |  |  |  | 24 mm |  |  |  | 
OC(Cn1cncn1)(Cn1cncn1)c1ccc(F)cc1F [FLUCONAZOLE] | 12.5 µg/mL (≈ 40.8 µM) | 3.12 µg/mL (≈ 10.2 µM) |  |  |  | 12.5 µg/mL (≈ 40.8 µM) |  | 12.5 µg/mL (≈ 40.8 µM) |  |  |  | 21 mm | 22 mm | 21 mm | 21 mm
